Assay results published in ChEMBL document CHEMBL1139851, “Synthesis and SAR of [1,2,4]triazolo[1,5-a]pyrimidines, a class of anticancer agents with a unique mechanism of tubulin inhibition” (J Med Chem, 2007).
The source made the active and inactive calls. The calls are words filed in the database; no cut-off is given here.

What was measured:
[1] = tested on: COLO 205; experiment: Cytotoxicity against COLO205 cells; assay type: cell-based; details: Homo sapiens
Method in brief: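 MTS cytotoxicity assay in COLO 205 cells. Trypsinized cells were plated at 1000/well and preincubated about 24 h at 37 °C in 5% CO2. Compounds were added as nine serial 2-fold DMSO dilutions, final top concentration typically 5 µM, and cells were cultured 3 days. Absorbance was normalized to a time-0 plate. IC50 was read from a 10-concentration dose-response curve run in triplicate.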

[2] = tested on: U-87MG ATCC; experiment: Antitumor activity against U87-MG cells xenografted in orally dosed athymic nu/nu mouse; assay type: functional, organism-based; details: Homo sapiens
Method in brief: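 U87-MG flank xenografts (1 × 10⁶ cells, subcutaneous) were grown in female athymic nu/nu mice and staged at 80-120 mg. Compound was given by oral gavage on days 0 and 7 after staging. Controls received Klucel vehicle […], with nine animals per group. Tumor volume was (length × width²)/2, tested by one-sided Student's t-test.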

[3] = Ratio of IC50 for KBV1 cells to IC50 for KB cells; assay type: functional, Homo sapiens
Method in brief: (§1)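 Resistance ratio is IC50 on KB 8.5 or KB V1 cells divided by IC50 on parental KB cells, each from 10-concentration duplicate dose-response curves.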

[4] = target: T1, Tubulin (Homo sapiens) (UniProt P68371+Q9H4B7+P0DPH7+P68366+Q13509+Q71U36+P04350+Q3ZCM7+P07437+P68363+Q9BQE3+Q6PEY2+Q13885+Q9BVA1+Q9BUF5); experiment: Induction of tubulin polymerization in absence of GTP; assay type: protein-complex assay
[5] = Antiproliferative activity against KB8.5 cells expressing MDR1; assay type: functional, cell-based; details: Homo sapiens
Method in brief: (§2)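 KB, KB 8.5 and KB V1 lines differ in P-gp (MDR1) level. Growth-inhibition IC50 was taken from a dose-response curve at 10 concentrations in duplicate.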

[6] = Solubility in water at pH 5.48; assay type: physicochemical
[7] = Metabolic stability in mouse liver microsomes; assay type: ADME, Microsome
[8] = Volume of distribution in rat; assay type: ADME, organism-based; details: in vivo, read-out: Vdss
[9] = Antiproliferative activity against KBV1 cells expressing MDR1; assay type: functional, cell-based; details: Homo sapiens, KB-V1; method in brief: as §2
[10] = tested on: KB; experiment: Ratio of IC50 for KB8.5 cells to IC50 for KB cells; assay type: functional, Homo sapiens; method in brief: as §1
[11] = organism: Homo sapiens; experiment: Displacement of [3H]paclitaxel from microtubules
[12] = target: T1, Tubulin (Homo sapiens); experiment: Displacement of [3H]vinblastine from tubulin; assay type: protein-complex assay
[13] = tested on: U-87MG ATCC; experiment: Antitumor activity against U87-MG cells xenografted in iv dosed athymic nu/nu mouse; assay type: functional, organism-based; details: Homo sapiens
Method in brief: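 Female athymic nu/nu mice received 1 × 10⁶ U87-MG cells subcutaneously in the flank. Once tumors reached 80-120 mg they were randomized into groups of 5-10. Compound was given iv in Klucel or 0.9% saline; controls got vehicle alone. Tumor volume was (length × width²)/2, compared with vehicle by one-sided Student's t-test, p ≤ 0.05.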

[14] = Half life in rat; assay type: ADME, organism-based; details: in vivo
[15] = Oral bioavailability in rat; assay type: ADME, organism-based; details: in vivo
[16] = target: T1, Tubulin (Homo sapiens); experiment: Displacement of [3H]colchicine from tubulin; assay type: protein-complex assay
[17] = Metabolic stability in rat liver microsomes; assay type: ADME, Microsome
[18] = tested on: HeLa; experiment: Mitotic block in HeLa cells assessed as increase in G2/M peak by flow cytometry at >35 nM; assay type: functional, cell-based; details: Homo sapiens
[19] = tested on: A549; experiment: Antitumor activity against A549 cells xenografted in athymic nu/nu mouse after iv administration; assay type: functional, organism-based
Method in brief: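 Female athymic nu/nu mice were implanted subcutaneously in the flank with 1 × 10⁷ A549 cells. Animals were staged at about 300 (mm³/mg), then randomized into groups of 5-10. Dosing was iv on days 0, 7, 14 and 21, in Klucel or 0.9% saline; controls got vehicle. Tumor volume was (length × width²)/2. Analysis used a one-sided Student's t-test, p ≤ 0.05.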

[20] = Clearance in rat; assay type: ADME, organism-based; details: in vivo
[21] = target: T1, Tubulin (Homo sapiens); experiment: Induction of MAP-rich tubulin polymerization at 2.7 uM; assay type: protein-complex assay
[22] = tested on: KB; experiment: Antiproliferative activity against KB cells expressing MDR1; assay type: functional, cell-based; details: Homo sapiens; method in brief: as §2
[23] = Solubility in water at pH 6.74; assay type: physicochemical
[24] = tested on: HeLa; experiment: Induction of apoptosis in HeLa cells assessed as increase in sub-G1 population at 35 nM; assay type: functional, cell-based; details: Homo sapiens
[25] = tested on: HeLa; experiment: Induction of apoptosis in HeLa cells assessed as increase in sub-G1 population at 1 uM; assay type: functional, cell-based; details: Homo sapiens
[26] = tested on: HeLa; experiment: Induction of apoptosis in HeLa cells assessed as effect on sub-G1 population; assay type: functional, cell-based; details: Homo sapiens

C[C@H](Nc1c(-c2c(F)cc(OCCCO)cc2F)c(Cl)nc2ncnn12)C(F)(F)F
IC50 [1]: 67 nM

C[C@H](Nc1c(-c2c(F)ccc(F)c2F)c(Cl)nc2ncnn12)C(F)(F)F
IC50 [1]: 183 nM

C[C@H](Nc1c(-c2c(F)cc(OCCN(C)C)cc2F)c(Cl)nc2ncnn12)C(F)(F)F
IC50 [1]: 581 nM

CNCCCOc1cc(F)c(-c2c(Cl)nc3ncnn3c2N[C@@H](C)C(F)(F)F)c(F)c1.Cl
Activity [2]: Active
Ratio IC50 [3]: 41.5
Activity [4]: Active
IC50 [5]: 67 nM
solubility [6]: 7990 µg/mL
half-life [7]: 7.22 h
Vd [8]: 14 L/kg
IC50 [9]: 953 nM
Ratio IC50 [10]: 2.9
Activity [11]: inactive
Activity [12]: Active
Activity [13]: Active
half-life [14]: 13 h
bioavailability [15]: 61%
Activity [16]: inactive
half-life [17]: 1.47 h
Activity [18]: Active
Tumour inhibition [19]: Active
IC50 [1]: 31 nM
clearance [20]: 14 mL/min/kg
Activity [21]: Active
IC50 [22]: 23 nM
solubility [23]: 890 µg/mL
Activity [24]: Active

CC(=O)O[C@@]12CO[C@@H]1C[C@H](O)[C@@]1(C)C(=O)[C@H](O)C3=C(C)[C@@H](OC(=O)[C@H](O)[C@@H](NC(=O)OC(C)(C)C)c4ccccc4)C[C@@](O)([C@@H](OC(=O)c4ccccc4)[C@H]21)C3(C)C
Activity [25]: Active

C[C@H](Nc1c(-c2c(F)ccc(OCCCCN(C)C)c2F)c(Cl)nc2ncnn12)C(F)(F)F
IC50 [1]: 433 nM

CN(C)CCCOc1cc(F)c(-c2c(Cl)nc3ncnn3c2NCC(F)(F)F)c(F)c1.Cl
Activity [2]: Active
Ratio IC50 [3]: 14
IC50 [5]: 38 nM
IC50 [9]: 263 nM
Ratio IC50 [10]: 2
Activity [13]: Active
IC50 [1]: 53 nM
IC50 [22]: 18.7 nM

C[C@H](Nc1c(-c2c(F)ccc(OCCN(C)C)c2F)c(Cl)nc2ncnn12)C(F)(F)F
IC50 [1]: 1570 nM

C[C@H](Nc1c(-c2c(F)cc(OCCCN3CCC3)cc2F)c(Cl)nc2ncnn12)C(F)(F)F
IC50 [1]: 326 nM

C[C@H](Nc1c(-c2c(F)cc(OCCO)cc2F)c(Cl)nc2ncnn12)C(F)(F)F
IC50 [1]: 422 nM

C[C@H](Nc1c(-c2c(F)cc(OCCCCCO)cc2F)c(Cl)nc2ncnn12)C(F)(F)F
IC50 [1]: 214 nM

C[C@H](Nc1c(-c2c(F)cc(CCCCN(C)C)cc2F)c(Cl)nc2ncnn12)C(F)(F)F
IC50 [1]: 665 nM

CCN(C)CCCOc1cc(F)c(-c2c(Cl)nc3ncnn3c2N[C@@H](C)C(F)(F)F)c(F)c1
IC50 [1]: 48 nM

C[C@H](Nc1c(-c2ccc(OCCCN(C)C)cc2F)c(Cl)nc2ncnn12)C(F)(F)F
IC50 [1]: 262 nM

COc1cc2c(c(OC)c1OC)-c1ccc(OC)c(=O)cc1[C@@H](NC(C)=O)CC2
Activity [26]: inactive

C[C@H](Nc1c(-c2c(F)cc(OCCCN(C)C)cc2F)c(Br)nc2ncnn12)C(F)(F)F
IC50 [1]: 96 nM

C[C@H](Nc1c(-c2c(F)cc(OCCCN)cc2F)c(Cl)nc2ncnn12)C(F)(F)F
IC50 [1]: 452 nM

C[C@H](Nc1c(-c2c(F)cc(F)cc2F)c(Cl)nc2ncnn12)C(F)(F)F
IC50 [1]: 267 nM

C[C@H](Nc1c(-c2c(F)cc(F)cc2F)c(Br)nc2ncnn12)C(F)(F)F
IC50 [1]: 232 nM

Fc1cc(F)c(-c2c(Cl)nc3ncnn3c2NCC(F)(F)F)c(F)c1
IC50 [1]: 372 nM

C[C@H](Nc1c(-c2c(F)cc(OCCCCO)cc2F)c(Cl)nc2ncnn12)C(F)(F)F
Ratio IC50 [3]: 1.6
IC50 [5]: 70 nM
IC50 [9]: 67 nM
Ratio IC50 [10]: 1.6
IC50 [1]: 151 nM
IC50 [22]: 42 nM

C[C@H](Nc1c(-c2c(F)cc(OCCCN3CCCC3)cc2F)c(Cl)nc2ncnn12)C(F)(F)F
Activity [2]: Active
Activity [13]: Active
IC50 [1]: 44 nM

C[C@H](Nc1c(-c2c(F)cc(OCCN3CCOCC3)cc2F)c(Cl)nc2ncnn12)C(F)(F)F
IC50 [1]: 245 nM

C[C@H](Nc1c(-c2c(F)cc(OCCCN3CCOCC3)cc2F)c(Cl)nc2ncnn12)C(F)(F)F
Activity [2]: Active
Activity [13]: Active
IC50 [1]: 51 nM

CC[C@]1(O)C[C@H]2CN(CCc3c([nH]c4ccccc34)[C@@](C(=O)OC)(c3cc4c(cc3OC)N(C=O)[C@H]3[C@@](O)(C(=O)OC)[C@H](OC(C)=O)[C@]5(CC)C=CCN6CC[C@]43[C@@H]65)C2)C1 [VINCRISTINE]
IC50 [5]: 58 nM
Ratio IC50 [10]: 26
Activity [26]: inactive

CCCCOc1cc(F)c(-c2c(Cl)nc3ncnn3c2N[C@@H](C)C(F)(F)F)c(F)c1
IC50 [1]: 1900 nM

C[C@H](Nc1c(-c2c(F)ccc(OCCCN(C)C)c2F)c(Cl)nc2ncnn12)C(F)(F)F
IC50 [1]: 785 nM

CCOCCCOc1cc(F)c(-c2c(Cl)nc3ncnn3c2N[C@@H](C)C(F)(F)F)c(F)c1
IC50 [1]: 269 nM

C[C@H](Nc1c(-c2ccc(F)cc2F)c(Cl)nc2ncnn12)C(F)(F)F
IC50 [1]: 953 nM

C[C@H](Nc1c(-c2c(F)cc(OCCCN(C)C)cc2F)c(Cl)nc2ncnn12)C(F)(F)F.Cl
Activity [2]: Active
Ratio IC50 [3]: 6.1
IC50 [5]: 33 nM
IC50 [9]: 114 nM
Ratio IC50 [10]: 1.8
Activity [13]: Active
IC50 [1]: 56 nM
IC50 [22]: 18.7 nM

C[C@H](Nc1c(-c2c(F)cc(SCCCN(C)C)cc2F)c(Cl)nc2ncnn12)C(F)(F)F
IC50 [1]: 192 nM

C[C@H](Nc1c(-c2c(F)cc(OCCCCN(C)C)cc2F)c(Cl)nc2ncnn12)C(F)(F)F
IC50 [1]: 276 nM

C[C@H](Nc1c(-c2c(F)cc(N(C)CCCN(C)C)cc2F)c(Cl)nc2ncnn12)C(F)(F)F
IC50 [1]: 1670 nM

C[C@H](Nc1c(-c2c(F)cc(OCCCN3CCCCC3)cc2F)c(Cl)nc2ncnn12)C(F)(F)F
IC50 [1]: 113 nM

C[C@H](Nc1c(-c2c(F)cc(NCCCN(C)C)cc2F)c(Cl)nc2ncnn12)C(F)(F)F
IC50 [1]: 719 nM

C[C@@H](Nc1c(-c2c(F)cc(F)cc2F)c(Cl)nc2ncnn12)C(F)(F)F
IC50 [1]: 705 nM
